Ten compounds from ChEMBL document CHEMBL3351652, “First photoswitchable neurotransmitter transporter inhibitor: light-induced control of γ-aminobutyric acid transporter 1 (GAT1) activity in mouse brain” (J Med Chem, 2014) can be followed below.

Data set [1] in a line: Half life of thermal relaxation of the compound in DMSO-d6/phosphate-buffer at pH 7.4 in dark at 50 uM by UV/vis-spectroscopy. The following applies: pH 7.4, 50 µM. It is filed as physicochemical. The essentials:
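Photoisomer relaxation to (E) monitored in the dark by UV/vis spectroscopy at 50 μM in DMSO-d6/phosphate buffer (pH 7.4) 1:200 (v/v), 25 °C; half-life derived from this thermal back-isomerization.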

The target in data set [2] is T1, Sodium- and chloride-dependent GABA transporter 1 (Mus musculus, UniProt P31648). In words: Inhibition of mouse GAT1 stably expressed in HEK293 assessed as inhibition of [3H]GABA uptake treated with compound irradiated at 375 nm for 30 mins measured after 25 mins by liquid scintillation counting. It is filed as cell-based.
For data set [3], the target named is T1, Sodium- and chloride-dependent GABA transporter 1. Briefly: Inhibition of mouse GAT1 stably expressed in HEK293 assessed as inhibition of [3H]GABA uptake after 25 mins by liquid scintillation counting. It is filed as cell-based. The essentials:
(§1)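 HEK cells stably expressing the individual murine GABA transporter subtype; standardized [3H]GABA uptake assay adapted for photoswitchable ligands, run with the pure (E)-isomers; inhibition expressed as pIC50 ± SEM.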

The target is the same in data set [4]. Briefly: Inhibition of mouse GAT1 stably expressed in HEK293 assessed as inhibition of [3H]GABA uptake treated with compound irradiated at 350 nm for 30 mins measured after 25 mins by liquid scintillation counting. It is filed as cell-based.
Data set [5] addresses T2, GABA transporter 2 (Mus musculus, UniProt P31651).
T2 sequence (P31651 whole entry): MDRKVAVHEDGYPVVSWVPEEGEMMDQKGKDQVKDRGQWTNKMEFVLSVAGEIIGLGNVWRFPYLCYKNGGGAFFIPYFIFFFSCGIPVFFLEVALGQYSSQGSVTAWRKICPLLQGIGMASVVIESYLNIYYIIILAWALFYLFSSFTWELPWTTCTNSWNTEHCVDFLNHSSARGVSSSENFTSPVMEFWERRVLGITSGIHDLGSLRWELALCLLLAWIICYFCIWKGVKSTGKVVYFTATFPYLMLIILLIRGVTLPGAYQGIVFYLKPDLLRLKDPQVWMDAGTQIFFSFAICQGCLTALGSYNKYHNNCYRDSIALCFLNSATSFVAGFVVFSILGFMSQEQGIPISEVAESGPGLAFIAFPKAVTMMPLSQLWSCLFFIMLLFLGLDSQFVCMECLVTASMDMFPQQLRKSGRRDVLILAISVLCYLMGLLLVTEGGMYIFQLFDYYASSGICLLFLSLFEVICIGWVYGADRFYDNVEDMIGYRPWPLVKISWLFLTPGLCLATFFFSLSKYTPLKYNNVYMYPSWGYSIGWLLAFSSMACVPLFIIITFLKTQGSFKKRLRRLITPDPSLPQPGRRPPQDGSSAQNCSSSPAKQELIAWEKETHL
In words: Inhibition of mouse GAT2 stably expressed in HEK293 assessed as inhibition of [3H]GABA uptake after 25 mins by liquid scintillation counting. The format is cell-based. The essentials: as §1

Data set [6] concerns the target T3, GABA transporter 3 (Mus musculus, UniProt P31649).
T3 sequence (P31649 whole entry): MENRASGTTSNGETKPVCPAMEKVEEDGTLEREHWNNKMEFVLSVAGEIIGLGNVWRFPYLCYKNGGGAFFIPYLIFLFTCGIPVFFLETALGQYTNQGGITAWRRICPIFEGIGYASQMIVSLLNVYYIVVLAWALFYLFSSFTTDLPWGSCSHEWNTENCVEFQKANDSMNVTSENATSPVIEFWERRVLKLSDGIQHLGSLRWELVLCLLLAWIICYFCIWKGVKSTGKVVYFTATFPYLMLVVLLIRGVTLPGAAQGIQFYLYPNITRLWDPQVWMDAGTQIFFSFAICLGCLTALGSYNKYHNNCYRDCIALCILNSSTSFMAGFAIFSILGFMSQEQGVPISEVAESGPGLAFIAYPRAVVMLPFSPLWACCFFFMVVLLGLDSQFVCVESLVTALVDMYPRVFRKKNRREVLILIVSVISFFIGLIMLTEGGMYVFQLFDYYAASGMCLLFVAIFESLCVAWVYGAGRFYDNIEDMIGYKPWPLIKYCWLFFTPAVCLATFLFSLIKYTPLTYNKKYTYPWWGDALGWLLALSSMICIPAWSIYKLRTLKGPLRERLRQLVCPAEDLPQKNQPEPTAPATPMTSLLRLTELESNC
In words: Inhibition of mouse GAT3 stably expressed in HEK293 assessed as inhibition of [3H]GABA uptake after 25 mins by liquid scintillation counting. It is filed as cell-based. The essentials:
as §1

Data set [7] concerns the target T4, GABA transporter 4 (Mus musculus, UniProt P31650).
T4 sequence (P31650 whole entry): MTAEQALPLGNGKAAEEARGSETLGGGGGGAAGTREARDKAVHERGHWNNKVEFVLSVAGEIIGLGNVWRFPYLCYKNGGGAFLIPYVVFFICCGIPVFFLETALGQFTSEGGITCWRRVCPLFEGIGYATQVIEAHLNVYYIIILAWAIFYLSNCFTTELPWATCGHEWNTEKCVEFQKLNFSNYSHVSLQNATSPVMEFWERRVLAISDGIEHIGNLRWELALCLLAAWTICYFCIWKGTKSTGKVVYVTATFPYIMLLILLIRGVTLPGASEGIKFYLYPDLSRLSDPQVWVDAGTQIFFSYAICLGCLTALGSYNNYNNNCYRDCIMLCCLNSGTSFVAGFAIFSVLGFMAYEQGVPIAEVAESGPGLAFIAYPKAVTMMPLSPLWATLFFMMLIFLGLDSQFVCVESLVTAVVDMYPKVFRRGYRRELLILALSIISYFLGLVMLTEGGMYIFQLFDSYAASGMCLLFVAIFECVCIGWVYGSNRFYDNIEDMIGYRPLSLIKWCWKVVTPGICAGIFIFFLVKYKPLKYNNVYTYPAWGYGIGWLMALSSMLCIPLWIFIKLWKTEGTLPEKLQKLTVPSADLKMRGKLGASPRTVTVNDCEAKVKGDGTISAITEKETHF
In words: Inhibition of mouse GAT4 stably expressed in HEK293 assessed as inhibition of [3H]GABA uptake after 25 mins by liquid scintillation counting. It is filed as cell-based. The essentials:
as §1

Data set [8] concerns the target Sodium- and chloride-dependent GABA transporter 1 (Mus musculus) (UniProt P31648). Briefly: Selectivity ratio of IC50 for mouse GAT1 stably expressed in HEK293 assessed as inhibition of [3H]GABA uptake after 25 mins to IC50 for mouse GAT1 stably expressed in HEK293 assessed as inhibition of [3H]GABA uptake treated with compound irradiated at 375 nm for 30 mins measured after 25 mins.

Data set [9] is described as follows: Half life of thermal relaxation of the compound in D2O in dark at 10 mM by 1H NMR analysis. Conditions: 10000 µM. It is filed as physicochemical. In outline:
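Thermal relaxation of the photoisomer back to the (E)-form followed in the dark by 1H NMR in D2O, 10 mM, at 37 °C.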

Data set [10] addresses Sodium- and chloride-dependent GABA transporter 1 (Mus musculus) (UniProt P31648). Briefly: Inhibition of GAT1 in C57BL/6N mouse dentate gyrus granule cells assessed as induction of tonic GABAA receptor-mediated current at -70 mV holding potential non-UV irradiated compound treated at 20 uM by patch-clamp analysis.
For data set [11] the target is unchanged. In words: Inhibition of GAT1 in C57BL/6N mouse dentate gyrus granule cells assessed as induction of tonic GABAA receptor-mediated current at -70 mV holding potential UV irradiated compound treated at 20 uM by patch-clamp analysis. On the technique in general: Patch clamp records ionic current or voltage across a cell membrane.
Data set [12] has the same target. Briefly: Inhibition of GAT1 in C57BL/6N mouse dentate gyrus granule cells assessed as induction of tonic GABAA receptor-mediated current at -70 mV holding potential compound treated at 20 uM followed by neuronal tissue UV-irradiation by patch-clamp analysis.

Activity calls are given as the source filed them. The rule behind the calls is not given here.

In general, IC50 refers to the point on the concentration scale where inhibition reaches its midpoint. In [1], `O=C(O)[C@@H]1CCCN(CCOCCc2ccc(/N=N\c3cccc4ccccc34)cc2)C1` had a t1/2 of 13.6 h. In addition, in data set [2], the IC50 is 0.794 µM.

`O=C(O)C1CCCN(CCOCCc2ccc(/N=N/c3ccccc3)cc2)C1` (stereo not given): the IC50 is 1.91 µM in [3]; 4.57 µM in [4]; more than 1000 µM in data set [5]; more than 1000 µM in data set [6]; more than 1000 µM in [7].

As for `O=C(O)[C@@H]1CCCN(CCOCCc2cccc(/N=N\c3cccc4ccccc34)c2)C1`, in [1], the t1/2 was found to be 19.3 h. For the same compound, the IC50 in data set [2] was 1.66 µM.

For `O=C(O)[C@@H]1CCCN(CCOCCc2ccc(/N=N/c3cccc4ccccc34)cc2)C1`, the IC50 in data set [3] was 0.269 µM; in [2], 0.794 µM; in data set [5], 20.4 µM; in [6], 19.5 µM; in [7] it was 22.9 µM. Further, in data set [8], the Ratio IC50 was 3.

Compound `O=C(O)C1CCCN(CCOCCc2cccc(/N=N\c3ccccc3)c2)C1` (stereo not given) displayed a t1/2 in data set [9] of 140 h. Further, the IC50 in [4] is 4.17 µM.

For `O=C(O)[C@@H]1CCCN(CCOCCc2cccc(/N=N/c3cccc4ccccc34)c2)C1`, the IC50 in data set [3] is 0.407 µM; in [2], 1.66 µM; in data set [5], 64.6 µM; in [6] it was 25.1 µM; in data set [7], 30.9 µM. For the same compound, the Ratio IC50 in data set [8] stood at 4. For the same compound, the inhibition entry in data set [10] is “Active”. Also, the inhibition entry in [11] and in data set [12] was “inactive” in each case.

As for `O=C(O)C1CCCN(CCOCCc2ccc(/N=N\c3ccccc3)cc2)C1` (stereo not given), in [9], the t1/2 was 57.6 h. Besides, the IC50 in data set [4] is 4.57 µM.

`O=C(O)C1CCCN(CCOCCc2ccccc2/N=N/c2ccccc2)C1` (stereo not given): the 50% inhibitory concentration (IC50) in data set [3] is 10.7 µM; in [4], 5.5 µM; in [5] it was 234 µM; in data set [6], 145 µM; in [7], 562 µM.

In the case of `O=C(O)C1CCCN(CCOCCc2cccc(/N=N/c3ccccc3)c2)C1` (stereo not given), the IC50 in data set [3] is 3.16 µM; in data set [4], 4.17 µM; in data set [5], 339 µM; in [6], 148 µM; in data set [7], 209 µM.

`O=C(O)C1CCCN(CCOCCc2ccccc2/N=N\c2ccccc2)C1` (stereo not given) had a t1/2 in [9] of 115 h. Also, in data set [4], the IC50 was 5.5 µM.
